Data taken from ChEMBL document CHEMBL4138245, “Design and synthesis of novel quinacrine-[1,3]-thiazinan-4-one hybrids for their anti-breast cancer activity” (Eur J Med Chem, 2018).
Calls of active or inactive are those of the source. The rule behind the calls is not given here.

Assays:
[1] = Selectivity index, ratio of compound concentration for cell killing activity in human MCF10A cells to compound concentration for cell killing activity in human SK-BR-3 cells; format: toxicity, cell-based; details: MCF10A cells versus SK-BR-3 cells, read-out: Selectivity Index
[2] = Selectivity index, ratio of compound concentration for cell killing activity in human 184B5 cells to compound concentration for cell killing activity in human MCF7 cells; format: toxicity, cell-based; details: 184B5 cells versus MCF7 cells, read-out: Selectivity Index
A549 = assay: Antiproliferative activity against human A549 cells assessed as compound concentration required to show complete inhibition of cell viability up to 96 hrs by SRB assay; format: functional
MDA-MB-231 [3] = assay: Cell cycle arrest in human MDA-MB-231 cells assessed as accumulation at S phase at 2 uM after 48 hrs by propidium iodide staining based flow cytometry; format: functional
Procedure, shortened: (§1)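 MCF7, MDA-MB231 and non-cancer 184B5 breast cells exposed to 2 μM for 48 h, then cell-cycle analysis by flow cytometry; duplicates, repeated three times.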

[4] = molecular target: Serine/threonine-protein kinase Chk2 (Homo sapiens) (UniProt O96017); assay: Induction of CHK2 phosphorylation at T68 residue in human MCF7 cells at 2 uM after 12 to 48 hrs by Western blot method; format: cell-based
MCF7 [5] = assay: Inhibition of DNA replication in human MCF7 cells assessed as EdU incorporation at 2 uM pretreated for 48 hrs followed by EdU addition at final 45 mins of 48 hrs incubation time (reference value: 45 to 63%); format: functional; set-up: scale not given: the % may be the effect or the level left
[6] = molecular target: Serine/threonine-protein kinase mTOR (Homo sapiens) (UniProt P42345); assay: Inhibition of mTOR pathway in human MCF7 cells assessed as reduction in S6K phosphorylation at Thr389 residue at 2 uM after 24 hrs by Western blot method; format: cell-based
[7] = molecular target: Serine/threonine-protein kinase mTOR (Homo sapiens) (UniProt P42345); assay: Inhibition of mTOR pathway in human MCF7 cells assessed as reduction in 4EBP1 phosphorylation at Thr37/Thr46 residues at 2 uM after 6 hrs by Western blot method; format: cell-based
LNCaP = assay: Antiproliferative activity against human LNCAP cells assessed as compound concentration required to show complete inhibition of cell viability up to 96 hrs by SRB assay; format: functional
[8] = Selectivity index, ratio of compound concentration for cell killing activity in human 184B5 cells to compound concentration for cell killing activity in human LNCAP cells; format: toxicity, cell-based; details: 184B5 cells versus LNCAP cells, read-out: Selectivity Index
[9] = Selectivity index, ratio of compound concentration for cell killing activity in human 184B5 cells to compound concentration for cell killing activity in human NCI-H1975 cells; format: toxicity, cell-based; details: 184B5 cells versus NCI-H1975 cells, read-out: Selectivity Index
[10] = Selectivity index, ratio of compound concentration for cell killing activity in human MCF10A cells to compound concentration for cell killing activity in human NCI-H1975 cells; format: toxicity, cell-based; details: MCF10A cells versus NCI-H1975 cells, read-out: Selectivity Index
[11] = Selectivity index, ratio of compound concentration for cell killing activity in human MCF10A cells to compound concentration for cell killing activity in human BT474 cells; format: toxicity, cell-based; details: MCF10A cells versus BT474 cells, read-out: Selectivity Index
MCF7 [12] = assay: Upregulation of Cyclin-E protein expression in human MCF7 cells at 2 uM after 12 to 24 hrs by Western blot method; format: functional, cell-based
184B5 = assay: Antiproliferative activity against human 184B5 cells after 48 hrs by SRB assay; format: cell-based; details: 184B5, 48 h
Procedure, shortened: (§2)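 SRB assay: 5,000-10,000 cells/well plated, 24 h at 37 °C/5% CO2 before drug; seven concentrations from 100 μM down (two- to ten-fold serial dilutions, DMSO ≤0.1% final) for 48 h; TCA fixation (10% final, 60 min, 4 °C), 0.4% SRB in 1% acetic acid, solubilized in 10 mM Tris base, absorbance 515-564 nm; growth = (Ti−Tz)/(C−Tz)×100; IC50 from sigmoidal variable-slope fit; triplicates, ≥2 independent experiments.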

[13] = Selectivity index, ratio of compound concentration for cell killing activity in human MCF10A cells to compound concentration for cell killing activity in human CAMA1 cells; format: toxicity, cell-based; details: MCF10A cells versus CAMA1 cells, read-out: Selectivity Index
MCF7 [14] = assay: Cell cycle arrest in human MCF7 cells assessed as accumulation at S phase at 2 uM after 48 hrs by propidium iodide staining based flow cytometry; format: functional; procedure, shortened: as §1
MCF-10A [15] = assay: Antiproliferative activity against human MCF10A cells assessed as compound concentration required to show complete inhibition of cell viability up to 96 hrs by SRB assay; format: cell-based
SK-BR-3 = assay: Antiproliferative activity against human SK-BR-3 cells assessed as compound concentration required to show complete inhibition of cell viability up to 96 hrs by SRB assay; format: functional
PC-3 = assay: Antiproliferative activity against human PC3 cells assessed as compound concentration required to show complete inhibition of cell viability up to 96 hrs by SRB assay; format: functional
CAMA-1 = assay: Antiproliferative activity against human CAMA1 cells assessed as compound concentration required to show complete inhibition of cell viability up to 96 hrs by SRB assay; format: functional
[16] = Selectivity index, ratio of compound concentration for cell killing activity in human MCF10A cells to compound concentration for cell killing activity in human MCF7 cells; format: toxicity, cell-based; details: MCF10A cells versus MCF7 cells, read-out: Selectivity Index
MCF7 [17] = assay: Antiproliferative activity against human MCF7 cells after 48 hrs by SRB assay; format: functional, cell-based; details: MCF7, 48 h; procedure, shortened: as §2
MDA-MB-453 = assay: Antiproliferative activity against human MDA-MB-453 cells assessed as compound concentration required to show complete inhibition of cell viability up to 96 hrs by SRB assay; format: functional
MCF-10A [18] = assay: Antiproliferative activity against human MCF10A cells at 1 to 2 uM up to 96 hrs by SRB assay; format: cell-based
MDA-MB-231 [19] = assay: Cell cycle arrest in human MDA-MB-231 cells assessed as accumulation at sub-G1 phase at 2 uM after 48 hrs by propidium iodide staining based flow cytometry; format: functional; procedure, shortened: as §1
MDA-MB-231 [20] = assay: Antiproliferative activity against human MDA-MB-231 cells after 48 hrs by SRB assay; format: functional, cell-based; details: MDA-MB-231, 48 h; procedure, shortened: as §2
[21] = molecular target: RAC-alpha serine/threonine-protein kinase (Homo sapiens) (UniProt P31749); assay: Upregulation of AKT phosphorylation at Thr308 residue in human MCF7 cells at 2 uM after 24 to 48 hrs by Western blot method; format: cell-based
Procedure, shortened: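 MCF7 cells were treated with the compound, collected and PBS-washed, then lysed on ice (Triton X-100/Tris pH 7.4 buffer with PMSF and protease inhibitors). Lysates were BCA-quantified, and 30–40 µg protein was resolved on 8% or 10% SDS-PAGE. Proteins were semi-dry transferred to PVDF, milk-blocked and probed with primary antibody overnight at 4 °C, then detected by ECL. Blots are representative of three independent experiments.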

[22] = Selectivity index, ratio of compound concentration for cell killing activity in human 184B5 cells to compound concentration for cell killing activity in human PC3 cells; format: toxicity, cell-based; details: 184B5 cells versus PC3 cells, read-out: Selectivity Index
MCF7 [23] = assay: Cell cycle arrest in human MCF7 cells assessed as DNA content at 2 uM after 6 hrs by BrdU incorporation assay (reference value: 31.6%); format: functional

Sequence of RAC-alpha serine/threonine-protein kinase (Homo sapiens) (P31749 whole entry): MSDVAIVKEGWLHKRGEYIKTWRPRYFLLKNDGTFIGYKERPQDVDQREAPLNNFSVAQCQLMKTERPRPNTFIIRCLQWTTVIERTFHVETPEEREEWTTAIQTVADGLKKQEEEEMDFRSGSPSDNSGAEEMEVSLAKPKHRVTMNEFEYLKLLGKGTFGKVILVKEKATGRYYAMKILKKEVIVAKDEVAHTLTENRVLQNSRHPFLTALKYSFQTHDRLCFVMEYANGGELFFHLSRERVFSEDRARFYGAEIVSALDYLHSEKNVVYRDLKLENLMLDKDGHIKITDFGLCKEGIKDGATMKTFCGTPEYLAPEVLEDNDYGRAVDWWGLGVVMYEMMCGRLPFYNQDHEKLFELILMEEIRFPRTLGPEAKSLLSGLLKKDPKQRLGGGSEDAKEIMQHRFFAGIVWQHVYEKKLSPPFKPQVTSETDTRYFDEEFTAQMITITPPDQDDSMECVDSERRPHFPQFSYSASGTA
Sequence of Serine/threonine-protein kinase Chk2 (Homo sapiens) (O96017 whole entry): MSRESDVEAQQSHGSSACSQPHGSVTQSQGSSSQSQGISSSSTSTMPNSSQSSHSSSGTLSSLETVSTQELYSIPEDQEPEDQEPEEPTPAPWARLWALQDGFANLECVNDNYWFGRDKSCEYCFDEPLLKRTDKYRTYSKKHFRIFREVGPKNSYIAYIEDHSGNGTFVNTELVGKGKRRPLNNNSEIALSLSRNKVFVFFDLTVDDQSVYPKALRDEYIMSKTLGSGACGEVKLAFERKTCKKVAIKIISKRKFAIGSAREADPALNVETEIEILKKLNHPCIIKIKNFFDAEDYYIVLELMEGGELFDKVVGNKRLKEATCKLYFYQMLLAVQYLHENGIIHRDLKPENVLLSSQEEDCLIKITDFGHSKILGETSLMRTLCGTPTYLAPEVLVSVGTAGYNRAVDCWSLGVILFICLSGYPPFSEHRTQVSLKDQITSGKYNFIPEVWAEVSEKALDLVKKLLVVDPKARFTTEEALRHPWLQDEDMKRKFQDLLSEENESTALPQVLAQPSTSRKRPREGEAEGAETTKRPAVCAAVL

Activity [4]: inactive
inhibition [6]: Active
inhibition [7]: Active
IC50 (MCF7 [17]): 690 nM
IC50 (MDA-MB-231 [20]): 2800 nM
Activity [21]: Active
Structure (SMILES): COc1ccc2nc3cc(Cl)ccc3c(NCCCN3C(=O)CCSC3c3cccs3)c2c1 (stereo not given)
selectivity ratio [1]: 3 to 6
selectivity ratio [2]: 3 to 6
Activity (A549): 2 µM
Activity (MDA-MB-231 [3]): Active
Activity (MCF7 [5]): 5%
Activity (LNCaP): 2 µM
selectivity ratio [8]: 3 to 6
selectivity ratio [9]: 3 to 6
selectivity ratio [10]: 3 to 6
selectivity ratio [11]: 3 to 6
Activity (MCF7 [12]): Active
IC50 (184B5): 4.96 µM
selectivity ratio [13]: 3 to 6
Activity (MCF7 [14]): Active
Activity (MCF-10A [15]): > 6 µM
Activity (SK-BR-3): 2 µM
Activity (PC-3): 2 µM
Activity (CAMA-1): 2 µM
selectivity ratio [16]: 3 to 6
Activity (MDA-MB-453): 2 µM
Activity (MCF-10A [18]): Non-Toxic
Activity (MDA-MB-231 [19]): Active
selectivity ratio [22]: 3 to 6
Activity (MCF7 [23]): 3.7%
